Laboratory results: the EternaBench riboswitch data

Tested on: MS2 coat protein
Test: apparent Kd, MS2 coat protein; higher = weaker binding; RNA-MaP array; FMN 200 µM where present
Method in brief: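 Designs were transcribed by stalled E. coli RNA polymerase on Illumina sequencing-chip clusters. They were titrated with SNAP-549-labelled MS2 coat protein from 0.7 or 1.5 nM, doubling to 3 µM, in 100 mM Tris-HCl pH 7.5, 80 mM KCl, 4 mM MgCl2, BSA, DTT, yeast tRNA and Tween-20, without and then with constant ligand. The apparent Kd is the median of filtered per-cluster fits after normalisation of green signal to red-channel RNA signal and control-cluster median Fmax.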

[1] = designed as: ON switch for flavin mononucleotide, no ligand
[2] = ligand present: flavin mononucleotide, designed as: ON switch for flavin mononucleotide
[3] = designed as: OFF switch for flavin mononucleotide, no ligand
[4] = ligand present: flavin mononucleotide, designed as: OFF switch for flavin mononucleotide

Sequence | apparent Kd [1] [nM] | apparent Kd [2] [nM] | apparent Kd [3] [nM] | apparent Kd [4] [nM]
GGGAUCAUCGGAGGAUAUCAUGUAGAUACAUGAGGAUCACCCAUGUCGAUGGAGACAUCGGAGAUUGAGAAGGCCGAUGAUCCG | 741 | 28.9 | – | –
GAAAUACAUGAGGAUCACCCAUGUAAGGAUAUGCUAGCGGUCGGCUGACUGACUGCUAGCAGAAGGUACAUGAU | – | – | 80.9 | 108
AUAAUUUUAUAUUUAUUUUUAUUCAGAAGGCAUAACAUGAGGAUCACCCAUGUAAAUUAAUGUUAUGAGGAUAUGAUUUGGUUA | – | – | 26.2 | 123
AGUCGGAGCAGAGGAUAUACAUGAGGAUCACCCAUGUAAUAAAGUGAAGACUGGAAACAGUCAAUGUAGAAGGCUGCUCCGACA | – | – | 27.2 | 210
UAUCCGUCAGUAGGAUAUAUGCCGAGUCAUUGCAUAGAAGGACUGACAUGAGGAUCACCCAUGUCAGAUUGCGCUGGUCUUCCG | – | – | 6.24 | 6.68
AAACCUAUAGGAUAUACAUGAGGAUCACCCAUGUUGCGAUUUUUUAGGUAACAGAUCCGUAGAAGGGUAGGUCA | – | – | 36.4 | 66.6
GCACGGCAUGUAGGAUAUGCAUAGCAUUGCUAUGCAGAAGGACAUGAGGAUCACCCAUGUAUGUAUUCCAUACAAUUCCCGUGC | – | – | 5.86 | 12
AAAACAUGAGGAUCACCCAUGUAAAGAACGGUUAAUAGAUCUGAGGAUAUACUAGAAUUUAGGUAGUAGAAGGCAGUGGGUACA | 35 | 26.2 | – | –
CCCAUGUGUGUGAGGAUAUGGUCAGUCAUACUCGGCCAGAAGGCACAUGAGGAUCACCCAUGUGGCCUCUCAUC | – | – | 17 | 17.8
GUGCACAUUCGAGGAUAUCGGAGAGGGAUCCUUCGAGAAGGCGAUUCAUGCUGUGUUAUUCUGGACAUGAGGAUCACCCAUGUG | 265 | 125 | – | –
GUCAGCUCGUGAGGAUAUACAACACUGCUGCGGCAGUGUAUUAAGAUCACAUGAGGAUCACCCAUGUAGAAGGCACGAGCUGAU | – | – | 13.7 | 262
AGAUUUUUACAUGAGGAUCACCCAUGUUAAUAGGUGUUUGUCAGAAGGCAUUAUGAGAGAAUUAAUGAGGAUAUGAAGUUUCAU | 40.4 | 27.8 | – | –
UUAUUUAUGUAAGGAUAUCGAUUAUAUACACAUCCGACAUGAGGAUCACCCAUGUUUUAUUUUUUCGAGAAGGUACAUUGUCGG | 76.5 | 74.7 | – | –
AAGAAGGACGCAGGAUAUCCAGGACCUCCCGCAGGAGAAGGGCGAGACAUGAGGAUCACCCAUACAUGAGGAUCACCCAUGUAG | – | – | 17.3 | 18.4
AAGUAACAUGAGGAUCACCCAUGUUAGGAUAUCUCGGCCACAGGAUCGCUGUGAAGCCAGAGAAGGAGCGGGUG | – | – | 175 | 186
AUACAUGAGGAUCACCCAUGUAAUUAAUUAACUAGUAAGAUCUAGGAUAUCAGCUCGAUUAGAGCUGAGAAGGAGAUCACAUGU | 34.7 | 16.9 | – | –
AAUAGGCGAGGAUAUACAUGAGGAUCACCCAUGUAAGUAAGCCUGGCUGAAACUGAAUGUAGAAGGCGCAAUAA | – | – | 17.6 | 58.5
UUCCGGCGUGUAGGAUAUGGAUCCGAUUAGGAUCCAGAAGGACAUGAGGAUCACCCAUGUACAUGUAAACAGUCAUCACCGGAA | – | – | 6.09 | 7.65
UUGCCUCAGAACAUGAGGAUCACCCAUGUGCUGCGGGCAACGUAGGAUAUGAUGGUGCAACACCAUCAGAAGGAUGAUGGUACC | 5.62 | 5.45 | – | –
ACAUACUUUCGAGGAUAUCGGUGAUAUAUUUAACGAGAAGGCGAUAAAAGAUAUAAACUUAUAGACAUGAGGAUCACCCAUGUA | 27.4 | 27.1 | – | –
GUUGGUGUAGAAGGAUAUUGGUGAUGCGUCUUGUACAUGAGGAUCACCCAUGUCACUCUGCACGCCGAGAAGGUCUGCAAAUGG | 70 | 48.1 | – | –
GGGUUCAUGUAAGGAUAUGUAUUGUUAAUCGGAGCAGAAGGUACAUGAGGAUCACCCAUGUCAACCUAGAGCAGGGCUUCUUAA | – | – | 23.7 | 45.2
AGCGUGUAAGGAUAUACGUCGGACAGCAAAUGCUAUCCCUAGUAGAAGGUACAUGAGGAUCACCCAUGUGUCCA | – | – | 22.9 | 58.8
CUUUCGUGAGGAUAUGAGGCUUCGAUCGUGAGAUCGAGGCUACAGAAGGCACAUGAGGAUCACCCAUGUUCCUC | – | – | 30.9 | 392
AAAAGUCGAGGAUAUGCAAAAUGAUUGCGAAAGCAAUCAAAACAUGAGGAUCACCCAUGUAGAAGGCGACAAAA | – | – | 21.3 | 13.9
GAGAAACAUGAGGAUCACCCAUGUGAGGAUAUGCGUACGUUGUCCGUAGGCGACGUGCGCAGAAGGCGCAAAGG | – | – | 83.9 | 118
AGAAUGAUGUCAGGAUAUGACGCUGAGAGCACGUCAGAAGGGACAUGAGGAUCACCCAUGUCGGGCUAAUGAAGCUAUGGCACU | – | – | 8.86 | 11.7
AGUGUGUUAGGAUAUCGCAUAUGCUGGAGGAGGUGGAGUUACGAGAAGGAACAUGAGGAUCACCCAUGUAGGAC | – | – | 28.2 | 26.5

Sequence | apparent Kd [1] [nM] | apparent Kd [2] [nM] | apparent Kd [3] [nM] | apparent Kd [4] [nM]
UUUUAACAUGAGGAUCACCCAUGUGAGGAUAUCGAAAUUUAUAUUAAUAUUAAUUAAACGAGAAGGCACAUUUU | – | – | 61.5 | 86.4
CUUUAUGUUGAGGAUAUGCACCAGCUCACUGACGCAGAAGGCGACACAUGAGGAUCACCCAUGUCAGUUCGCGU | – | – | 17.6 | 17.8
AAUAACAGAGGAUAUACUAUUUUAUGUGUUUAUUGUUUUGAACAUGAGGAUCACCCAUGUAGAAGGCUGAUUGA | – | – | 47.8 | 56.3
UCAUAUUUACAAGGAUAUCAAUUGAAUAAACAUCGGACAUGAGGAUCACCCAUGUGAAAGUAUGGUGAGAAGGUGUAUUGUCGG | 217 | 154 | – | –
UGUCGGAGCAGAGGAUAUUACAUGAGGAUCACCCAUGUAUGAACCAAUAGCUCGAAACAGCAAUGUAAGAAGGCUGCUCCGACA | – | – | 6.38 | 69.9
AAUUUACAUGAGGAUCACCCAUGUGAGGAUAUGAUACUAUGUACUUCGGUACAUAGUAUCAGAAGGCAUGUGGG | – | – | 27.2 | 21.4
GGAGCCGGCACCGAGGAUAUUCAUAUUAAAACAUGAGGAUCACCCAUGUGGGCCAGAAGGCCUUGGGAGAAGGCGGAUCGGCUCG | 305 | 30 | – | –
UGAGCCUCGUGAGGAUAUACAUGAGGAUCACCCAUGUAAUAAAUCCAACGGAGGAAACUCCGAAUGUAGAAGGCACGAGGCUCA | – | – | 18.1 | 64.3
AAAUUUUGUCAAGGAUAUGUAUUAUUGAUUUGAAAACAUGAGGAUCACCCAUGUAUAUGGUGGGAACAGAAGGUGAAUAAGUAA | – | – | 202 | 236
GGCGGGAAUGAGAAGGGUCACAUGAGGAUCACCCAUGUGCUCUUCGCCGUGACAGGAUAUCAUCGCCGCCAGGUUAGAUUUUUG | – | – | 7.83 | 30.9
CCUCAUAUUUAGGAUAUGAUUGGUAAUUAUUAGUUAGAAGGAGGUACAUGAGGAUCACCCAUGUAAUAUUUAAA | – | – | 21.5 | 21.2
GCCAACUUAUGAGGAUAUGGCACCUUAUUGGUGCCAGAAGGCAUGUCAAUUGACAUGAGGAUCACCCAUGUAUUAUAGUUGGCA | 700 | 108 | – | –
CUCUUGUGAGGAUAUGCUGCUCGUCACGAAAGUGAUGAGUAGCAGAAGGCACAUGAGGAUCACCCAUGUAAAUA | – | – | 93.7 | 21.7
CCAGGCAGUGUGAGGAUAUGCUGGUGCUUGCAUCAGCAGAAGGCACAUGAGGAUCACCCAUGUGAAGAGCUUGG | – | – | 27.6 | 131
CUGAAGAUAUCAGGAUAUCUAUUUCCUACAUGAGGAUCACCCAUGUAGGUGAUCAGCCAAGUAAAGGAGAAGGGAUAUCUUUAG | 32.3 | 9.78 | – | –
UCCGCAAGUGAAGGAUAUACGGCUGAAGAGCCAGUAGAAGGUCACAUGAGGAUCACCCAUGUCUACCGCUACGAGAUAUUACAA | – | – | 19.1 | 59.5
GUGAUGAUCGAGAAGGCCACUACAUGAGGAUCACCCAUGUCGUGGUGUAUUGGAGGAUAUCGAUCGACGUCUUAUGAGGACAUA | – | – | 4.82 | 5.95
CAUUAAUUGAUUAUUGUAUUUUUACAGGAUAUGUUACAUGAGGAUCACCCAUGUUUAUAUGGGAGACAGAAGGGUAUUUAUAGA | – | – | 355 | 193
AGCAUGUGAGGAUAUGCGGACUCCGGUAAAUCUGGAGUCCAGUAGAAGGCACAUGAGGAUCACCCAUGUGAUAA | – | – | 98.3 | 83.2
CAUCUGUGAGGAUAUGGUGAGUAGUGCCUGAGCGCUGCUCACCAGAAGGCACAUGAGGAUCACCCAUGUAUGAA | – | – | 52.6 | 214
GGACCGCGCAGAGUUGGCGGUCGGCAGGAUAUGACAUGAGGAUCACCCAUGUGAACUCCAUUGGGUCAGAAGGGCCACGACACA | – | – | 22.4 | 107
UUCGGCGCACAGAAGGAUCGGUACAUGAGGAUCACCCAUGUAAGCAAAGAUAGGAUAUGUGGAGCUUACAGGGAAAAUGAACAA | 93.2 | 19 | – | –
AGCUGCAAUCAGAAGGAGUAGGGUACAUGAGGAUCACCCAUGUCCGAUGCUAGGAUAUGAAAGCAGACCCGUGGUACCAAUCCC | 33.5 | 7.39 | – | –
UGAUUGCCUGUAAGGAUAUCUACGGCCGUUCGCUGGGAGAAGGUACAUGAGGAUCACCCAUGUACAGUCAUGGG | – | – | 42.9 | 93.5
AUCCUGCGAGGAUAUACUUACUUUUUUUCAUUUGGUUGCGAACAUGAGGAUCACCCAUGUAGAAGGUGCAUAAC | – | – | 22.9 | 24.7
CCAUGUUAGCAGGAUAUGCAAUUAUUCUUUUACGCAGAAGGGCUUACAUGAGGAUCACCCAUGUAACAUUUCAU | – | – | 18.4 | 77.8
CCUUUGUCAGGAUAUCGAAAAGGGAGGCCAAAGGCCUCCGGUGAGAAGGGACAUGAGGAUCACCCAUGUGAAAA | – | – | 77.3 | 383
